Laboratory results taken from ChEMBL document CHEMBL4196173, “Stabilized β-Hairpin Peptide Inhibits Insulin Degrading Enzyme” (J Med Chem, 2018).
Active and inactive are the calls of the source. No cut-off for these calls is given here.

Experiments:
[1] = molecular target: T1, Insulin-degrading enzyme (Mus musculus, UniProt Q9JHR7); test: Inhibition of mouse His-tagged IDE (42 to 1019 residues) using fluorophore/quencher-tagged RPPGFSAFK(Dnp)-OH peptide as substrate preincubated for 10 mins followed by substrate addition measured over 5 mins by TR-FRET assay
T1 sequence (Q9JHR7 whole entry): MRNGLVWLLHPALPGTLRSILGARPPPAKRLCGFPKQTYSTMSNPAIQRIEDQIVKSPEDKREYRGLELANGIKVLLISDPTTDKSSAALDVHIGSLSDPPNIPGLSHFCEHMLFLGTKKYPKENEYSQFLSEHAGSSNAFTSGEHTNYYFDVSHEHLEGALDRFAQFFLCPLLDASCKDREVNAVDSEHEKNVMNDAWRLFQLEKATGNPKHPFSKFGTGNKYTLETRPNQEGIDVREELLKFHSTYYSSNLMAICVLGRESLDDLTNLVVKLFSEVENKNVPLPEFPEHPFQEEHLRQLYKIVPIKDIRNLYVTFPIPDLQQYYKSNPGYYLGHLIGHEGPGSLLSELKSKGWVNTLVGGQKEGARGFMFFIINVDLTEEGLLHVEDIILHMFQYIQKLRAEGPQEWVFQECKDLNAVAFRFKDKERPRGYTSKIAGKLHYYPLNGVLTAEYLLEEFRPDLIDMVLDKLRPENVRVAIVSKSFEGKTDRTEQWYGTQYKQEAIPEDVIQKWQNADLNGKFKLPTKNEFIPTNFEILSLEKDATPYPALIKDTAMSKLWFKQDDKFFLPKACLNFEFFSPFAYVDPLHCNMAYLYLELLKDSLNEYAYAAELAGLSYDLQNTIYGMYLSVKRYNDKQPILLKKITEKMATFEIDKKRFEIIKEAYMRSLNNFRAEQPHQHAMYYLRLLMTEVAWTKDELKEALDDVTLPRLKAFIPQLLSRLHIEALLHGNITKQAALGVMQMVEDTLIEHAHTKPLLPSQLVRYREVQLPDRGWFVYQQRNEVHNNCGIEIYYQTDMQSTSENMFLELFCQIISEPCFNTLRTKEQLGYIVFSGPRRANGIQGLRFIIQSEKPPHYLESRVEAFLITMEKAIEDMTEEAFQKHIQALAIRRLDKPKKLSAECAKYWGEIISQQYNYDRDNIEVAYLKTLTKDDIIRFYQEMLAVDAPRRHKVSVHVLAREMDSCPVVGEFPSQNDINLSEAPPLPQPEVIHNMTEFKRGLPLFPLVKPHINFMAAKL

[2] = Selectivity ratio of IC50 for ACE (unknown origin) to IC50 for mouse His-tagged IDE (42 to 1019 residues)
[3] = Drug uptake in human HeLa cells at 5 uM using FITC-labeled compound after 2 hrs at 310 K by LC-MS analysis; assay type: ADME, cell-based
Outline: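 HeLa cells were exposed to FITC-labelled peptide for 2 h, washed with PBS and 0.4% trypan blue, then trypsinized, washed and lysed. The lysates were examined by LC–MS.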

[4] = Cmax in lean C57BL/6J mouse at 100 mg/kg, ip by LC-MS analysis; assay type: ADME, organism-based; parameters: dose 100 mg/kg, route intraperitoneal; settings: in vivo
Outline: (§1)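 Male lean C57BL/6J mice, 13–15 weeks old, given one i.p. dose of 100 mg kg−1 (n = 5). Tail or eye-socket blood was taken from 20 min to 43 h and spun to plasma. 30 μL plasma was mixed with 100 μL 10% TCA in H2O/CH3CN (1:1) and chilled at 277 K for 15 min. After centrifugation the peptide left in the supernatant was quantified by LC–MS. Two independent experiments.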

[5] = Selectivity ratio of IC50 for ECE-1 (unknown origin) to IC50 for mouse His-tagged IDE (42 to 1019 residues)
[6] = system: Mus musculus; test: Effect on amyloid beta (1-40) levels in lean C57BL/6J mouse brain at 80 mg/kg, ip administered per another day measured after 4 hrs to 11 days post injection by ELISA; assay type: ADME, organism-based; settings: in vivo
Outline: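 Male lean C57BL/6J mice received 80 mg kg−1 i.p. every other day (n = 5) or PBS vehicle. Brains (~350 mg) were Dounce-homogenized in PBS with 1 mM PMSF and spun at 13,000 rpm for 30 min at 277 K. Supernatant Aβ(1–40) was measured by ELISA at 4 h, 24 h, 7 days and 11 days. Mean ± SEM, two-tailed t test.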

[7] = system: Mus musculus; test: AUC (0 to 43 hrs) in lean C57BL/6J mouse at 100 mg/kg, ip by LC-MS analysis; assay type: ADME, organism-based; parameters: time < 43 hr, dose 100 mg/kg, route intraperitoneal; settings: in vivo; outline: as §1
[8] = system: Mus musculus; test: Toxicity in lean C57BL/6J mouse assessed as behavioral changes at 80 mg/kg, ip; assay type: organism-based; settings: in vivo
Outline: (§2)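 Male lean C57BL/6J mice (13–15 weeks) received 80 mg kg−1 i.p. or PBS vehicle (n = 6 each). Behaviour and body weight were monitored.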

[9] = system: Mus musculus; test: Effect on basal TNFalpha levels in lean C57BL/6J mouse at 80 mg/kg, ip after 30 to 120 mins post injection by ELISA; assay type: ADME, organism-based; settings: in vivo
Outline: (§3)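 Male lean C57BL/6J mice received 80 mg kg−1 i.p. (n = 5) or PBS. At 30 or 120 min, heparinized blood was taken from tail or eye socket and spun to plasma. Insulin (5 μL plasma), C-peptide, glucagon, beta-endorphin and TNF alpha (10 μL each) were measured by ultrasensitive ELISA. Mean ± SEM, two-tailed t test.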

[10] = Drug uptake in human HeLa cells at 5 uM using FITC-labeled compound after 2 hrs at 310 K by trypan blue-fluorescence based FACS analysis; assay type: ADME, cell-based
Outline: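 HeLa cells were grown overnight in DMEM with 10% FBS, then given 5 μM FITC-labelled peptide in FBS-free medium for 2 h at 310 K. Cells were washed with PBS and 0.4% trypan blue, trypsinized and washed. Mean fluorescence was measured by flow cytometry with gated cell counts. Three independent experiments.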

[11] = system: Mus musculus; test: Induction of glucagon levels in lean C57BL/6J mouse at 80 mg/kg, ip after 30 to 120 mins post injection by ELISA; assay type: functional, organism-based; outline: as §3
[12] = system: Mus musculus; test: Toxicity in lean C57BL/6J mouse assessed as body weight change at 80 mg/kg, ip after 3 days; assay type: organism-based; settings: in vivo, 72 h; outline: as §2
[13] = system: Mus musculus; test: Anti-diabetic activity in DIO C57BL/6J mouse model assessed as reduction in glucose levels at 80 mg/kg, ip administered 30 min prior to glucose stimulation […] by GTT; assay type: functional, organism-based

CC(=O)N[C@@H](CCC(=O)O)C(=O)N[C@@H](Cc1c[nH]c2ccccc12)C(=O)N[C@@H](CCCNC(=N)N)C(=O)N[C@@H](Cc1ccccc1)C(=O)N[C@H]1CC(=O)NC[C@@H](C(=O)N[C@@H](CC(C)C)C(=O)N[C@@H](Cc2ccc(O)cc2)C(=O)N[C@@H](CC(C)C)C(=O)N[C@H](C(=O)N[C@@H](CS)C(=O)NCC(N)=O)C(C)C)NC(=O)[C@H](CCC(=O)O)NC(=O)[C@@H]2CCCN2C(=O)[C@H]2CCCN2C(=O)CNC1=O
IC50 [1]: 22 nM | Ratio IC50 [2]: > 1000 | Drug uptake [3]: Active | Cmax [4]: 619 µg/mL | Ratio IC50 [5]: > 1000 | Activity [6]: Non-Toxic | AUC [7]: 7600 µg·h/mL | Activity [8]: Non-Toxic | Activity [9]: Non-Toxic | Drug uptake [10]: Active | Activity [11]: Active | Activity [12]: Non-Toxic | Activity [13]: Active
